Bioassay records deposited in PubChem by Broad Institute.
Rows were chosen to be rich in hits. Some 3.1% of all compounds tested hit in one or more screens of this group.
HIV Env fusion = blocks HIV Env-driven cell-cell fusion; 360,000 tested, 1.1% active; HeLa-JRFL Env/CEM21 cell fusion, luciferase; inhibition, % at 12.3 µM;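 active = mean replicate inhibition score of at least 50 and every replicate individually at or above 50; inconclusive = only one of the two criteria met; inactive = mean below 50 and not all replicates reaching 50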;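 note: 0% = plate neutral controls and 100% = maraviroc near 300 nM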
CFTR F508del cor = CFTR F508del correction in bronchial cells; CFBE cells, YFP halide quenching; stimulated with forskolin plus potentiator P3; % fluorescence drop versus neutral controls; activity (quench increase), % at 7.58 µM; 350,000 tested, 0.36% active;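 active = mean added fluorescence quench of at least 8% versus neutral control, with both replicates also reaching 8%; inconclusive = only one of the mean or replicate conditions met; inactive = mean below 8% and not both replicates reaching 8%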;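 note: cells transiently co-express mutant CFTR-F508del with the halide-sensitive YFP; corrector assay measuring rescue of mutant channel to the surface after 24 h compound exposure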
Cneo AK release = causes C. neoformans cell lysis. lysis activity, % at 15 µM. AID 651654. adenylate kinase release luminescence, 4 h; normalised: neutral wells 0, clomiphene wells 100. 360,000 tested, 0.2% active;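 active = mean lysis activity across replicates of at least 80%, whatever share of replicates individually reach that level; inactive = mean lysis activity below 80%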
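Signal: Adenylate kinase release luminescence | Assay system: Log-phase Cryptococcus neoformans yeast cells | Input: Cells at 5 × 10^6 per mL | Buffer or medium: Fresh YPD growth medium | Compound: Single dose | Schedule: Static 4 h at 37 °C with compound, 1 h detection | Controls: Clomiphene | Read-out: Luminescence rise reflecting yeast cell lysis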
rRNA inh HTS = inhibits bacterial ribosomal RNA function over humanized ribosomes; GFP signal change (wild-type ribosome), % (no concentration beside the values); 350,000 tested, 1.6% active; E. coli WT GFP vs humanized-ribosome RFP mutants, fluorescence, 24 h; active compounds read low; DMSO median 0, no signal -100;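 active = significant combined selectivity score with lowered wild-type GFP, culture density cut under 30%, mutant RFP and density less affected; inactive = any of these conditions unmet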
GSIS activator = GLuc luminescence reporter in INS-1E cells, primary screen for activators of glucose-dependent secretion of insulin. 370,000 tested, 0.61% active. activation, % at 16.6 µM. INS-1E GLuc reporter insulin secretion, 2-3 h;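 active = lowest replicate activation of at least 40%, so every replicate reaches that level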;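 note: 0% = median of neutral control wells and 100% = median of IBMX positive control wells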
miR122 inh = blocks miR-122 activity in Huh7 sensor cells; Huh7 miR-122 Renilla luciferase sensor, 48 h; neutral wells = 0, positive control = 100; activation (reporter increase), % at 12.5 µM; 340,000 tested, 0.3% active; AID 602342;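 active = mean replicate activation score at least 90 and every replicate individually at or above 90; inconclusive = only one of the two criteria met; inactive = neither criterion met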;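 note: higher luciferase means less miR-122 activity so hits act as miR-122 inhibitors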
AID977621 = wild-type E. coli growth inhibition versus H69 humanized strain – H69 mutant RFP, wild-type GFP, cherry-pick, dose response | shares compounds with rRNA inh HTS | fluorescence, 24 h | activity change, negative = inhibition at 50 µM | 1,900 tested, under 10 active | AID 977621;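 active = Wild-type ribosome reporter drop at least double the humanized mutant ribosome reporter drop, growth loss under a set limit; inconclusive = no clear call, values can overlap the other calls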;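 note: wild-type GFP and H69 mutant RFP strains grown together 50/50 in each well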
AID977628 = growth of wild-type and h24-humanized E. coli strains – h24 mutant RFP vs wild-type GFP, cherry-pick, dose response | shares compounds with rRNA inh HTS | E. coli WT GFP strain growth, fluorescence, 24 h | activity change, negative = inhibition at 50 µM | 1,900 tested, under 10 active | AID 977628;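 active = compound lowering the normal-ribosome reporter at least twice as much as the humanized-ribosome reporter, growth loss under a set limit; inconclusive = no clear call, values can overlap the other calls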;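 note: wild-type GFP and h24 humanized RFP strains co-cultured 1 to 1 per well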
Starred values were filed as active, the others as inactive; u = inconclusive; x = no result given; [ ] = remark or other dose.

SMILES	HIV Env fusion	CFTR F508del cor	Cneo AK release	rRNA inh HTS	GSIS activator	miR122 inh	AID977621	AID977628
CCC1=NN(C(=O)C(=O)Nc2ccccc2OC)C(O)(C(F)(F)F)C1 (centres undefined)	-26	x	-2	x	x	4	x	x
O=C(COc1cccc2c1CCN(Cc1ccc(Br)cc1)C2=O)N1CCOCC1	4	0	x	-28*	-10	x	7.3	-5.1
Cc1cccc(Cc2c(C)nc3c(C(=O)N4CCN(Cc5ccc6c(c5)OCO6)CC4)cnn3c2C)c1	36	x	7	x	x	-5	x	x
COc1cc(NC(=O)COC(=O)CC(C)(C)C)c(C)cc1[N+](=O)[O-]	9	x	x	-22*	-34	x	u	x
Cc1ccccc1NC(=O)COC(=O)/C=C/c1cn(-c2ccccc2)nc1-c1cccnc1	10	x	x	x	-4	x	x	x
COc1cccc(NC(=O)c2ccc(NCCCN3CCC(C)CC3)c([N+](=O)[O-])c2)c1	12	-1	-1	-25*	-10	-17	-3.5	u
Cc1ccc(S(=O)(=O)NCc2ccccn2)c(C)c1C	-9	2	-2	9	7	44	x	x
C[C@H](CO)N1C[C@H](C)[C@H](CN(C)S(=O)(=O)c2ccc(F)cc2)Oc2c(NS(=O)(=O)c3ccc(Cl)cc3)cccc2C1=O	7[16.7 µM]	0	1	-1	-11	19[16.7 µM]	x	x
CC(C)CN1C(=O)c2ccc(C(=O)Nc3ccncc3)cc2C1=O	x	2	-1	-25*	-47	-6	x	-9.2
COc1ccc(S(=O)(=O)N(C)C[C@H]2Oc3c(NC(=O)c4cc(C)nn4C)cccc3C(=O)N([C@H](C)CO)C[C@@H]2C)cc1	x	-1	5	-3	9	1[16.7 µM]	x	x
N#Cc1ccc(-c2ccc(C3[C@H]4CNC[C@@H]3N4S(=O)(=O)c3ccc(-c4ccccc4)cc3)cc2)cc1 (some centres undefined)	x	2	x	-18*	12	x	-5.4	x
Cc1cc(SCC(=O)OCC(=O)NCC2CCCO2)c(C)cc1Br (centres undefined)	19	-3	x	-25*	-12	x	-17	x
C/C=C/c1ccc(C2[C@H]3CNC[C@@H]2N3S(=O)(=O)Cc2ccccc2)cc1 (some centres undefined)	x	0	x	5	1	x	x	x
O=C(C#Cc1ccccc1)Nc1ccccc1F	-19	-1	-7	0	22	-6	x	x
COc1ccc([C@H]2C[C@H](O)C[C@@H](CCn3cc(-c4ccccc4)nn3)O2)cc1	19	0	x	-22*	-6	x	x	-7
O=C(CCC1CCCN(C(=O)c2ccsc2)C1)N1CCN(c2ccccn2)CC1 (centres undefined)	11	0	-1	-18*	-3	-9	-3.6	-3.5
CCNC(=O)C[C@H]1CC[C@@H]2[C@@H](COc3ccc(NC(=O)Nc4cccc(C)c4)cc3C(=O)N2C)O1	44[16.7 µM]	2	-19	-1	-11	-7[16.7 µM]	x	x
Cc1noc(C)c1NC(=O)Nc1ccc2c(c1)C(=O)N([C@H](C)CO)C[C@@H](C)[C@H](CN(C)S(=O)(=O)c1ccccc1)OCCCC[C@H](C)O2	0[16.7 µM]	1	0	-3	-8	7[16.7 µM]	x	x
COc1ccc(NC(=O)CN(c2ccccc2OC)S(=O)(=O)c2cccs2)cc1Cl	26	3	4	-17*	-39	-3	-11	x
COc1ccc2nc(C)cc(Nc3ccc(C)cc3)c2c1	23	0	-4	10	7	-10	x	x
C[C@@H]1CN([C@H](C)CO)C(=O)c2cc(NC(=O)Cc3ccccc3)ccc2O[C@H]1CN(C)Cc1ccc(Cl)c(Cl)c1	x	1	1	1	-38	0[16.7 µM]	x	x
COc1cccc(NC(=O)CSc2nc3c(sc4ccccc43)c(=O)n2CCN(C)C)c1	18	-1	x	-22*	14	x	u	-5.4
Cc1ccc(NC(=O)C[n+]2cc(-c3ccccc3)n3c2CCC3)cc1	-2	6	4	-40*	x	0	4.9	u
CCOC(=O)c1ccc(NC(=O)c2ccc(OC(C)C)c(OC)c2)cc1	30	1	x	-26*	-26	x	-3.6	-7.8
CN(C(=O)c1cccc(NC(=O)Cc2cccc(NC(=O)C3CCN(C(=O)CCc4ccccc4)CC3)c2)c1)C1CC1	21	-3	1	-38*	-27	x	x	u
SMILES	HIV Env fusion	CFTR F508del cor	Cneo AK release	rRNA inh HTS	GSIS activator	miR122 inh	AID977621	AID977628
CCNC(=O)Nc1ccc2c(c1)C(=O)N(C)[C@@H]1CC[C@H](CC(=O)NCCN3CCCC3)O[C@H]1CO2	-53[16.7 µM]	-1	-4	1	3	27[16.7 µM]	x	x
O=C(Nc1ccc(S(=O)(=O)Nc2nccs2)cc1)c1cc(-c2ccccn2)nc2ccccc12	15	0	x	-20	16	x	x	x
COC(=O)C1=C(C)N(Cc2ccccc2C(F)(F)F)C(=NCc2ccc(C(F)(F)F)cc2)NC1c1ccc(Cl)cc1 (centres undefined)	-9	5	x	0	-23	x	x	x
O=C(NCc1ccc2c(c1)OCO2)C1CCCN1S(=O)(=O)c1ccc(Cl)cc1 (centres undefined)	1	2	x	-19*	-17	x	-24	x
COc1ccc(NC(=O)Nc2cccc3c2O[C@H](CN(C)S(=O)(=O)c2ccc(Cl)cc2)[C@H](C)CN([C@H](C)CO)C3=O)cc1	2[16.7 µM]	-4	-6	-18	-21	-3[16.7 µM]	-15	u
COc1ccc2c3c(n(C)c2c1)[C@H](CO)N(C(=O)Nc1ccccc1F)CC31CCN(C(=O)c2ccccc2)CC1	x	-1	x	-1	-6	x	x	x
C[C@@H]1CN([C@H](C)CO)C(=O)c2cc(-c3cncnc3)cnc2O[C@H]1CN(C)C(=O)Cc1ccccn1	-1[16.7 µM]	0	-24	0	5	-3[16.7 µM]	x	x
CCS(=O)(=O)N1[C@H](C#N)[C@@H](c2ccc(C#CC(C)C)cc2)[C@H]1CO	11[16.7 µM]	-3	-3	1	12	x	x	x
COc1ccc2c3c(n(C)c2c1)[C@@H](CO)N(Cc1ccncc1)CC31CCN(C(=O)C2CCC2)CC1	x	1	x	5	-4	x	x	x
